Results reported in ChEMBL document CHEMBL3792296, “Synthesis and antiproliferative activity of 9-benzylamino-6-chloro-2-methoxy-acridine derivatives as potent DNA-binding ligands and topoisomerase II inhibitors” (Eur J Med Chem, 2016).
pIC50: −log10 of the molar value. Activity calls are given as the source filed them. The calls are words filed in the database; no cut-off is given here.

Experiments:
[1] = test system: A549; test: Antiproliferative activity against human A549 cells after 48 hrs by MTT assay; format: functional, cell-based; conditions: A549, 48 h
Summary of the method: (§1)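 MTT assay: cells seeded at 4-8 × 10³ per well, incubated overnight at 37 °C in 5% CO₂, then given fresh medium with graded compound concentrations or equal DMSO for 48 h. MTT (5 mg/mL solution) added for a further 4 h, formazan dissolved in DMSO, absorbance read at 490 nm. Six cancer cell lines tested.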

[2] = test system: MCF7; test: Antiproliferative activity against human MCF7 cells after 48 hrs by MTT assay; format: functional, cell-based; conditions: MCF7, 48 h; summary of the method: as §1
[3] = test system: HeLa; test: Antiproliferative activity against human HeLa cells after 48 hrs by MTT assay; format: functional, cell-based; summary of the method: as §1
[4] = Antiproliferative activity against human HCT116 cells after 48 hrs by MTT assay; format: functional, cell-based; conditions: HCT-116, 48 h; summary of the method: as §1
[5] = test system: CCRF-CEM; test: Antiproliferative activity against human CCRF-CEM cells after 48 hrs by MTT assay; format: functional, cell-based; summary of the method: as §1
[6] = test system: Calf thymus DNA; test: Binding affinity to calf thymus DNA after 5 mins by UV-vis spectrophotometry; format: nucleic-acid assay; conditions: Bos taurus
Summary of the method: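 ctDNA at 0-44 µM is added to compound at 10 µM final in Tris-HCl buffer (pH 7.4). UV-vis absorption spectra are recorded after 5 min standing. The binding constant K_b is taken from a plot of absorption data against DNA concentration.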

[7] = target: DNA topoisomerase 2-alpha (Homo sapiens) (UniProt P11388); test: Inhibition of human recombinant topoisomerase 2-alpha expressed in Escherichia coli assessed as reduction in enzyme-mediated relaxation of supercoiled pBR322 DNA at 100 uM after 10 to 15 mins by agarose gel electrophoresis
Chain of DNA topoisomerase 2-alpha (Homo sapiens) (P11388 whole entry): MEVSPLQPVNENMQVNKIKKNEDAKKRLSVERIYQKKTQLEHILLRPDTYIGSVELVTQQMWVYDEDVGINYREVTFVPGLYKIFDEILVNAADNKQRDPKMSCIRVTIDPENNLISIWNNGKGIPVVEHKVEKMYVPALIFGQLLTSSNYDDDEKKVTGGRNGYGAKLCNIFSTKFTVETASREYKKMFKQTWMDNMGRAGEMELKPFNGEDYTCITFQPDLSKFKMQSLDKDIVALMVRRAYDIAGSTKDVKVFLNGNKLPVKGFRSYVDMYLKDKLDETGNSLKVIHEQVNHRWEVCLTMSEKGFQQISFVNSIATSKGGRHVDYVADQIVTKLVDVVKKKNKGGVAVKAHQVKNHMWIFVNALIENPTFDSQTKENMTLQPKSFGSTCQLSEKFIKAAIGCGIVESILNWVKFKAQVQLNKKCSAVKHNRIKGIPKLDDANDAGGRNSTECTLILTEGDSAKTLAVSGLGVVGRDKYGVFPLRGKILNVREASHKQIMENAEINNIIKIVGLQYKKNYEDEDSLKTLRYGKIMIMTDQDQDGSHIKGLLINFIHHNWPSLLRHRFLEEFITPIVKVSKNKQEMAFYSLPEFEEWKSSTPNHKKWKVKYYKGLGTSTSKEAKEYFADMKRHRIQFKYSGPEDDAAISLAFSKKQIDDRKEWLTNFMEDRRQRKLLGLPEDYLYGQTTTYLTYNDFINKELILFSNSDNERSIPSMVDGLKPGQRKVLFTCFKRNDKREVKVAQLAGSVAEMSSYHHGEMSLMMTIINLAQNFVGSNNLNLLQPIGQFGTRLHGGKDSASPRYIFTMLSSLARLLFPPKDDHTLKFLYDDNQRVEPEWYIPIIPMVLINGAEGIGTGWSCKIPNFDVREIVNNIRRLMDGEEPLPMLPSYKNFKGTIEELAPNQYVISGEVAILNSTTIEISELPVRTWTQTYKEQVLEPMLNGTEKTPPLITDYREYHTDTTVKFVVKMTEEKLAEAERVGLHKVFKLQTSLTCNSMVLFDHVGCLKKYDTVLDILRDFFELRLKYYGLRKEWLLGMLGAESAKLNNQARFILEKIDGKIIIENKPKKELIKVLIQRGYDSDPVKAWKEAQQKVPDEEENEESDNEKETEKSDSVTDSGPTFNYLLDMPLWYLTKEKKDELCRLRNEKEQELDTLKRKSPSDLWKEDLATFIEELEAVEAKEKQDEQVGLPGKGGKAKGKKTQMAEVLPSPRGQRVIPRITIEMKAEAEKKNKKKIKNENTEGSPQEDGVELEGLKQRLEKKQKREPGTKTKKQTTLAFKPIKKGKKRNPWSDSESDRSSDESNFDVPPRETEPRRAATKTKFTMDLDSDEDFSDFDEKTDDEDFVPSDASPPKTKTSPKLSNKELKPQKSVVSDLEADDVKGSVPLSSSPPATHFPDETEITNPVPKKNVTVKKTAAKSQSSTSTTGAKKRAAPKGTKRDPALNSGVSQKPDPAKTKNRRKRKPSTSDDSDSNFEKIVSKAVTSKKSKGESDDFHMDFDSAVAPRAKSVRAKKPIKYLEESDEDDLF
Summary of the method: (§2)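 Relaxation of 500 ng supercoiled pBR322 by 1 unit human Topo I or Topo IIα, with or without compound, in 20 µL reaction buffer at 37 °C for 10-15 min. Reactions stopped with loading buffer, run on 0.8% agarose in TAE at 80 V for 30 min. Gels stained with ethidium bromide 2.5 µg/mL and viewed under UV.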

[8] = target: DNA topoisomerase 2-alpha (Homo sapiens) (UniProt P11388); test: Inhibition of human recombinant topoisomerase 2-alpha expressed in Escherichia coli assessed as reduction in enzyme-mediated relaxation of supercoiled pBR322 DNA at 10 to 50 uM after 10 to 15 mins by agarose gel electrophoresis; summary of the method: as §2
[9] = target: T1, DNA topoisomerase 1 (Homo sapiens) (UniProt P11387); test: Inhibition of human topoisomerase 1 assessed as reduction in enzyme-mediated relaxation of supercoiled pBR322 DNA at 50 to 100 uM after 10 to 15 mins by agarose gel electrophoresis; summary of the method: as §2
T1 sequence (whole entry): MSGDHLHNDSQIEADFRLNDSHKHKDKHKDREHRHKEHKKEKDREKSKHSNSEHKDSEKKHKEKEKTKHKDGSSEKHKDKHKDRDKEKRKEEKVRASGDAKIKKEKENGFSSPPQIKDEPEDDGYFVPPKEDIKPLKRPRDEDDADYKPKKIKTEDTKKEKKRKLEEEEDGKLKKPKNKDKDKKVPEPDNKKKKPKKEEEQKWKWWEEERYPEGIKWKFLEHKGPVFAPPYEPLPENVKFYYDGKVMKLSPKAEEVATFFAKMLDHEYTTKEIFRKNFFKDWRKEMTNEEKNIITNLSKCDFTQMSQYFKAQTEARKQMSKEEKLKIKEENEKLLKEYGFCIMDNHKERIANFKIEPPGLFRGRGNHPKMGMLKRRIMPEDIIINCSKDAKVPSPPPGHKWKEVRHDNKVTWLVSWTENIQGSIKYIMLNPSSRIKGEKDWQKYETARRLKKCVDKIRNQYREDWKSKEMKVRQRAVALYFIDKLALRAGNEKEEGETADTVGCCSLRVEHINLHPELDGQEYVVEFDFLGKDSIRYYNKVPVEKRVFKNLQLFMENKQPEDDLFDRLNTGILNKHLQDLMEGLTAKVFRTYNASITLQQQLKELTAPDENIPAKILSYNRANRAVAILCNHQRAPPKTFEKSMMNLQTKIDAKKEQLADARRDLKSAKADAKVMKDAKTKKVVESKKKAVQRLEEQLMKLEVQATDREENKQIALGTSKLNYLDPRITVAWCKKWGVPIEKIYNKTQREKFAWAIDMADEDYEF

[10] = test system: A549; test: Induction of DNA damage in human A549 cells assessed as tail DNA at 10 uM after 24 hrs by propidium iodide staining based comet assay (reference value: 0.02%); format: cell-based
Summary of the method: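 Alkaline comet assay. About 10⁵ A549 cells per well incubated 12 h, then treated 24 h in serum-free medium against a DMSO control. Cells embedded in low-melting agarose, lysed 2 h, alkaline-unwound 0.5 h at 4 °C, electrophoresed at 300 mA for 25 min in the dark. Slides neutralized, PI-stained, 50 random cells scored for % tail DNA.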

SMILES	pIC50 [1]	inhibition [7]	other results
COc1cc(NS(C)(=O)=O)ccc1Nc1c2ccccc2nc2ccccc12 [AMSACRINE]	5.22		pIC50 [2]: 4.57; pIC50 [3]: 6.47; pIC50 [4]: 6.03; pIC50 [5]: 6.74; Kb [6]: 1.36 ×10⁵ /M
COc1ccc2nc3cc(Cl)ccc3c(NCc3ccc(F)c(F)c3)c2c1	< 4.60	Active	
COc1ccc2nc3cc(Cl)ccc3c(NCc3ccc(C)cc3)c2c1	5.58	Active	
COc1ccc2nc3cc(Cl)ccc3c(NCc3ccccc3C(F)(F)F)c2c1	5.20	Active	
COc1ccc2nc3cc(Cl)ccc3c(NCc3ccccc3F)c2c1	5.55	Active	
COc1ccc2nc3cc(Cl)ccc3c(NCc3ccc(C(C)(C)C)cc3)c2c1	5.15	Active	
COc1ccc2nc3cc(Cl)ccc3c(NCc3ccc(C(F)(F)F)cc3)c2c1	5.22	Active	
COc1ccc2nc3cc(Cl)ccc3c(NCc3ccc(Br)cc3)c2c1	5.49	Active	
COc1ccc2nc3cc(Cl)ccc3c(NCc3ccccc3Br)c2c1	5.52	Active	
COc1ccc2nc3cc(Cl)ccc3c(NCc3ccc(F)cc3)c2c1	5.39	Active	inhibition [9]: Active
COc1ccc2nc3cc(Cl)ccc3c(NCc3cccc(F)c3)c2c1	5.38	Active	
COc1cc([C@@H]2c3cc4c(cc3[C@@H](O[C@@H]3O[C@@H]5CO[C@@H](C)O[C@H]5[C@H](O)[C@H]3O)[C@H]3COC(=O)[C@H]23)OCO4)cc(OC)c1O [ETOPOSIDE]	5.42		pIC50 [3]: 4.38; pIC50 [4]: 5.22; pIC50 [5]: 6.92; inhibition [8]: Active; Activity [10]: 46.7%
COc1cc(CNc2c3ccc(Cl)cc3nc3ccc(OC)cc23)cc(OC)c1	5.04	Active	
COc1ccc2nc3cc(Cl)ccc3c(NCc3ccc(Cl)cc3)c2c1	5.38	Active	
CCc1ccc(CNc2c3ccc(Cl)cc3nc3ccc(OC)cc23)cc1	5.59	Active	inhibition [9]: Active
COc1ccc2nc3cc(Cl)ccc3c(NCc3cccc(Cl)c3)c2c1	5.33	Active	

Continued by rising pIC50 [1], values first:

pIC50 [1]	inhibition [7]	SMILES	other results
5.59	Active	COc1ccc2nc3cc(Cl)ccc3c(NCc3ccc(OC)c(OC)c3)c2c1	inhibition [9]: Active
5.65	Active	COc1ccc2nc3cc(Cl)ccc3c(NCc3cccc(C)c3)c2c1	
5.66	Active	COc1ccc2nc3cc(Cl)ccc3c(NCc3cc(OC)c(OC)c(OC)c3)c2c1	
5.74	Active	COc1ccc2nc3cc(Cl)ccc3c(NCc3cc(F)c(OC)c(F)c3)c2c1	
6.02	Active	COc1ccc2nc3cc(Cl)ccc3c(NCc3ccc(OC)c(F)c3)c2c1	pIC50 [2]: 5.12; pIC50 [3]: 5.39; pIC50 [4]: 6.07; pIC50 [5]: 5.51; inhibition [8]: Active
6.14	Active	COc1ccc2nc3cc(Cl)ccc3c(NCc3ccc(OC(F)F)cc3)c2c1	pIC50 [2]: 5.00; pIC50 [3]: 5.36; pIC50 [4]: 5.94; pIC50 [5]: 5.16; inhibition [8]: Active
6.19	Active	COc1ccc2nc3cc(Cl)ccc3c(NCc3ccc4c(c3)OCO4)c2c1	pIC50 [2]: 4.99; pIC50 [3]: 5.15; pIC50 [4]: 5.79; pIC50 [5]: 5.70; inhibition [8]: Active
6.80	Active	COc1ccc2nc3cc(Cl)ccc3c(NCc3cccc(C(F)(F)F)c3)c2c1	pIC50 [2]: 4.98; pIC50 [3]: 5.00; pIC50 [4]: 6.12; pIC50 [5]: 5.29; inhibition [8]: Active
7.05		COc1cccc2c1C(=O)c1c(O)c3c(c(O)c1C2=O)C[C@@](O)(C(=O)CO)C[C@@H]3O[C@H]1C[C@H](N)[C@H](O)[C@H](C)O1 [DOXORUBICIN]	pIC50 [2]: 6.09; pIC50 [3]: 6.11; pIC50 [5]: 7.28
